The record followed here is ChEMBL document CHEMBL4041520, “Novel pyrimidine-2,4-dione-1,2,3-triazole and furo[2,3-d]pyrimidine-2-one-1,2,3-triazole hybrids as potential anti-cancer agents: Synthesis, computational and X-ray analysis and biological evaluation” (Eur J Med Chem, 2017).

One assay deals with A549. Put plainly: Antiproliferative activity against human A549 cells after 72 hrs by MTT assay. The assay is classed as functional, cell-based. The note with it: A549, 72 h. In short, it runs like this: (§1)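 Monolayers grown in DMEM with 10% FBS and 2 mM L-glutamine at 37 °C, 5% CO2. Cells seeded at 5000 per well on day 0. Compounds added in five 10-fold dilutions (0.01–100 µM), DMSO ≤0.1%, for 72 h. MTT absorbance converted to percentage growth versus untreated wells. IC50 by linear regression of the dose-response curve; highest concentration reported when not reached. Quadruplicate points, three experiments.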

For the next assay, the system named is HepG2. The assay can be described thus: Antiproliferative activity against human HepG2 cells after 72 hrs by MTT assay. The format is functional, cell-based. Particulars: HepG2, 72 h. An outline of the steps:
as §1
(Tetrazolium dyes change colour on reduction, which living cells bring about.)

Another assay relates to CFPAC-1. Put plainly: Antiproliferative activity against human CFPAC-1 cells after 72 hrs by MTT assay. The format is functional, cell-based. The note with it: CFPAC-1, 72 h. In short, it runs like this: as §1
The subject of another assay is WI-38. The assay can be described thus: Antiproliferative activity against human WI38 cells after 72 hrs by MTT assay. The assay is classed as cell-based. Particulars: WI-38, 72 h. An outline of the steps:
as §1

The test system of the next assay is SW-620. Put plainly: Antiproliferative activity against human SW620 cells after 72 hrs by MTT assay. The format is functional, cell-based. The note with it: SW-620, 72 h. An outline of the steps: as §1
The subject of a further assay is HeLa. The assay can be described thus: Antiproliferative activity against human HeLa cells after 72 hrs by MTT assay. The assay is classed as functional, cell-based. An outline of the steps:
as §1

Usually IC50 stands for the point on the concentration scale where inhibition reaches its midpoint. A low value points to greater potency in that assay. Consider `O=c1nc2oc(CCCCl)c(C#CCCCCl)c2cn1Cc1cn(-c2ccc(Cl)cc2)nn1`, for which the IC50 with A549 is more than 100 µM; with HepG2, 72.5 µM; with CFPAC-1, more than 100 µM; with WI-38, more than 100 µM; in the assay with SW-620, more than 100 µM; in the assay on HeLa, more than 100 µM.
`O=c1[nH]c(=O)n(Cc2cn(-c3ccc(Cl)cc3)nn2)cc1I`: the IC50 in the assay on A549 was 50.6 µM; in the assay with HepG2, more than 100 µM; with CFPAC-1 it was 77.2 µM; in the assay with WI-38 it was less than 0.01 µM; with SW-620, 34.6 µM; with HeLa it was 6.79 µM.
With `O=c1nc2oc(CCCCl)c(C#CCCCCl)c2cn1Cc1cn(-c2ccc(F)cc2)nn1`, the IC50 with A549 turned out to be 39.4 µM; in the assay on HepG2 it was 36.9 µM; in the assay on CFPAC-1, 95.8 µM; in the assay on WI-38, 0.07 µM; in the assay with SW-620, 69.6 µM; with HeLa it was 41.8 µM.
As to `O=c1nc2oc(C3CC3)cc2cn1Cc1cn(Cc2ccccc2)nn1`, the IC50 in the assay on A549 turned out to be 45 µM; with HepG2, 49.1 µM; in the assay with CFPAC-1, 48.5 µM; in the assay on WI-38 it was 29.7 µM; with SW-620, 54.7 µM; in the assay with HeLa it was 50 µM.
As for `CCCCCCC#Cc1c(CCCCCC)oc2nc(=O)n(Cc3cn(-c4ccc(F)cc4)nn3)cc12`, the IC50 in the assay with A549, in the assay on HepG2, in the assay with CFPAC-1, with WI-38, with SW-620 and with HeLa was more than 100 µM in each case.
With `O=c1nc2oc(CCCCl)cc2cn1Cc1cn(-c2ccc(F)cc2)nn1`, the IC50 in the assay on A549 is 68.4 µM; in the assay on HepG2 it was 14.6 µM; with CFPAC-1, 6.49 µM; with WI-38, less than 0.01 µM; in the assay with SW-620 it was more than 100 µM; in the assay with HeLa, 6.99 µM.
In the case of `O=c1c(I)cn(Cc2cn(Cc3ccccc3)nn2)c(=O)n1Cc1cn(Cc2ccccc2)nn1`, the IC50 is 41.3 µM in the assay on A549; 5.77 µM in the assay on HepG2; more than 100 µM with CFPAC-1; less than 0.01 µM with WI-38; more than 100 µM with SW-620; 15.1 µM in the assay on HeLa.
For `O=c1nc2oc(C3CC3)cc2cn1Cc1cn(-c2ccc(Cl)cc2)nn1`, the IC50 is 61 µM with A549; more than 100 µM with HepG2; more than 100 µM in the assay on CFPAC-1; more than 100 µM in the assay on WI-38; more than 100 µM in the assay with SW-620; more than 100 µM in the assay with HeLa.
In the case of `CCCCCc1ccc(C#Cc2c(-c3ccc(CCCCC)cc3)oc3nc(=O)n(Cc4cn(-c5ccc(Cl)cc5)nn4)cc23)cc1`, the IC50 in the assay on A549, with HepG2, with CFPAC-1, in the assay on WI-38, with SW-620 and in the assay on HeLa was more than 100 µM each time.
In the case of `O=c1[nH]c(=O)n(Cc2cn(Cc3ccccc3)nn2)cc1I`, the IC50 was more than 100 µM in the assay on A549; more than 100 µM with HepG2; more than 100 µM with CFPAC-1; 55.2 µM in the assay on WI-38; more than 100 µM with SW-620; more than 100 µM in the assay on HeLa.
As to `O=c1nc2oc(CCCCl)c(C#CCCCCl)c2cn1Cc1cn(Cc2ccccc2)nn1`, the IC50 with A549 came to 26.9 µM; with HepG2, 25.5 µM; in the assay with CFPAC-1 it was 32.8 µM; in the assay with WI-38, 17.6 µM; in the assay with SW-620 it was 33.9 µM; with HeLa, 25.4 µM.
In the case of `CCCCCCc1cc2cn(Cc3cn(Cc4ccccc4)nn3)c(=O)nc2o1`, the IC50 in the assay on A549 came out at 51 µM; in the assay on HepG2 it was 68.7 µM; in the assay with CFPAC-1 it was 67 µM; with WI-38, 62.8 µM; in the assay with SW-620, 93.5 µM; in the assay with HeLa, 59.4 µM.
In the case of `CCCCCc1ccc(C#Cc2c(-c3ccc(CCCCC)cc3)oc3nc(=O)n(Cc4cn(-c5ccccc5F)nn4)cc23)cc1`, the IC50 in the assay on A549 is 38.6 µM; in the assay on HepG2, 72.5 µM; with CFPAC-1, more than 100 µM; with WI-38, 7.34 µM; in the assay with SW-620, 57.1 µM; with HeLa it was 9 µM.
On to `CCCCCc1ccc(C#Cc2c(-c3ccc(CCCCC)cc3)oc3nc(=O)n(Cc4cn(Cc5ccccc5)nn4)cc23)cc1`, for which the IC50 was more than 100 µM in the assay on A549; more than 100 µM with HepG2; more than 100 µM in the assay with CFPAC-1; 2.65 µM in the assay on WI-38; more than 100 µM in the assay on SW-620; 73 µM with HeLa.
Regarding `CCCCCCc1cc2cn(Cc3cn(-c4ccccc4F)nn3)c(=O)nc2o1`, the IC50 in the assay on A549 is more than 100 µM; in the assay with HepG2 it was more than 100 µM; in the assay on CFPAC-1 it was more than 100 µM; with WI-38, 69.2 µM; with SW-620, more than 100 µM; in the assay with HeLa, more than 100 µM.
`O=c1c(I)cn(Cc2cn(-c3ccc(F)cc3)nn2)c(=O)n1Cc1cn(-c2ccc(F)cc2)nn1`: the IC50 in the assay with A549 was 78.7 µM; in the assay with HepG2, 53.5 µM; in the assay with CFPAC-1 it was 51.2 µM; in the assay with WI-38, less than 0.01 µM; in the assay with SW-620, 94.8 µM; in the assay on HeLa, 41.9 µM.
In the case of `O=c1c(I)cn(Cc2cn(-c3ccc(Cl)cc3)nn2)c(=O)n1Cc1cn(-c2ccc(Cl)cc2)nn1`, the IC50 in the assay on A549 was 71.1 µM; with HepG2 it was more than 100 µM; in the assay with CFPAC-1, more than 100 µM; with WI-38, 0.03 µM; in the assay with SW-620, more than 100 µM; in the assay with HeLa, 96.5 µM.
Turning to `CCCCCCC#Cc1c(CCCCCC)oc2nc(=O)n(Cc3cn(Cc4ccccc4)nn3)cc12`, the 50% inhibitory concentration (IC50) in the assay on A549 is 21.9 µM; with HepG2, 25.8 µM; in the assay with CFPAC-1 it was 27.3 µM; in the assay with WI-38, 23.4 µM; in the assay on SW-620, 32.6 µM; in the assay on HeLa it was 23.4 µM.
Take `C#CCn1c(=O)c(I)cn(Cc2cn(-c3ccccc3F)nn2)c1=O`: the IC50 in the assay with A549 was 56.2 µM; in the assay with HepG2, more than 100 µM; in the assay with CFPAC-1, more than 100 µM; with WI-38, 0.16 µM; in the assay with SW-620, more than 100 µM; in the assay with HeLa, more than 100 µM.
With `O=c1[nH]c(=O)n(Cc2cn(-c3ccccc3F)nn2)cc1I`, the IC50 is 95.1 µM with A549; more than 100 µM in the assay on HepG2; more than 100 µM in the assay with CFPAC-1; 73.1 µM with WI-38; more than 100 µM in the assay with SW-620; more than 100 µM with HeLa.
In the case of `CCCCCCC#Cc1c(CCCCCC)oc2nc(=O)n(Cc3cn(-c4ccc(Cl)cc4)nn3)cc12`, the IC50 with A549, in the assay on HepG2, in the assay on CFPAC-1, in the assay on WI-38, with SW-620 and in the assay with HeLa was more than 100 µM each time.
In the case of `C#CCn1c(=O)c(I)cn(Cc2cn(-c3ccc(F)cc3)nn2)c1=O`, the IC50 is 3.06 µM with A549; 5.11 µM in the assay on HepG2; 4.21 µM in the assay with CFPAC-1; less than 0.01 µM in the assay with WI-38; 6.63 µM in the assay on SW-620; 4.5 µM with HeLa.
For the compound `O=c1nc2oc(C3CC3)c(C#CC3CC3)c2cn1Cc1cn(Cc2ccccc2)nn1`, the IC50 with A549 was found to be 4.81 µM; in the assay on HepG2, 2.67 µM; in the assay on CFPAC-1, 4.59 µM; in the assay on WI-38, 0.29 µM; with SW-620 it was 9.72 µM; in the assay with HeLa it was 6.51 µM.
Take `O=c1nc2oc(CCCCl)cc2cn1Cc1cn(-c2ccc(Cl)cc2)nn1`: the IC50 was 52 µM with A549; 89.8 µM in the assay with HepG2; more than 100 µM in the assay with CFPAC-1; 72.5 µM in the assay with WI-38; more than 100 µM with SW-620; 60.2 µM in the assay with HeLa.
With `O=c1nc2oc(CCCCl)cc2cn1Cc1cn(Cc2ccccc2)nn1`, the IC50 with A549 turned out to be 27.9 µM; with HepG2 it was 27.6 µM; in the assay on CFPAC-1 it was 23.5 µM; in the assay with WI-38, 5.2 µM; with SW-620, 75.5 µM; with HeLa, 9.58 µM.
For the compound `O=c1[nH]c(=O)n(Cc2cn(-c3ccc(F)cc3)nn2)cc1I`, the half-maximal inhibitory concentration (IC50) with A549 was 78.8 µM; with HepG2 it was more than 100 µM; with CFPAC-1 it was 83.7 µM; in the assay on WI-38 it was 3.78 µM; with SW-620, more than 100 µM; in the assay on HeLa, 7.2 µM.
In the case of `O=c1c(I)cn(Cc2cn(-c3ccccc3F)nn2)c(=O)n1Cc1cn(-c2ccccc2F)nn1`, the half-inhibitory concentration (IC50) in the assay with A549 was 53.4 µM; in the assay on HepG2, 36.1 µM; in the assay with CFPAC-1 it was 55.9 µM; with WI-38, 2.22 µM; in the assay with SW-620 it was more than 100 µM; in the assay with HeLa, 49.8 µM.
For the compound `O=c1nc2oc(C3CC3)c(C#CC3CC3)c2cn1Cc1cn(-c2ccccc2F)nn1`, the IC50 with A549 worked out at 38.3 µM; with HepG2 it was 39.1 µM; in the assay with CFPAC-1 it was 54.5 µM; in the assay on WI-38 it was 45.9 µM; with SW-620, 49.1 µM; with HeLa it was 51.2 µM.
Take `O=c1nc2oc(C3CC3)c(C#CC3CC3)c2cn1Cc1cn(-c2ccc(Cl)cc2)nn1`: the IC50 in the assay on A549 stood at 39 µM; in the assay with HepG2, 39.2 µM; in the assay with CFPAC-1, 35.4 µM; in the assay on WI-38, 3.15 µM; in the assay on SW-620, 36.9 µM; in the assay on HeLa, 16.1 µM.
As to `C#CCn1c(=O)c(I)cn(Cc2cn(-c3ccc(Cl)cc3)nn2)c1=O`, the IC50 with A549 worked out at 4.69 µM; with HepG2 it was 13.1 µM; in the assay with CFPAC-1, 5.53 µM; in the assay on WI-38, 0.04 µM; in the assay on SW-620 it was 18.3 µM; in the assay with HeLa, 4.74 µM.
Take `O=c1[nH]cc(F)c(=O)[nH]1` [FLUOROURACIL]: the IC50 with A549 amounted to 2.8 µM; in the assay on CFPAC-1 it was 0.14 µM; with WI-38 it was 0.94 µM; in the assay with SW-620, 0.08 µM; in the assay on HeLa, 8.81 µM.
